# Results as given in ChEMBL document CHEMBL3227936, “Actions of two dopamine derivatives at adreno- and cholinoceptors” (J Med Chem, 1979).
# Calls of active or inactive are those of the source. The rule behind the calls is not given here.
# Key:
# [1] = target: T1, Acetylcholinesterase (Gallus gallus, UniProt P36196); assay: Inhibition of acetylcholine esterase in chicken biventer cervicis muscle assessed as rate of acetylcholine hydrolysis by Ellman's method; design: species or system Muscle tissue; conditions: read-out: I50
# T1 sequence (P36196 whole entry): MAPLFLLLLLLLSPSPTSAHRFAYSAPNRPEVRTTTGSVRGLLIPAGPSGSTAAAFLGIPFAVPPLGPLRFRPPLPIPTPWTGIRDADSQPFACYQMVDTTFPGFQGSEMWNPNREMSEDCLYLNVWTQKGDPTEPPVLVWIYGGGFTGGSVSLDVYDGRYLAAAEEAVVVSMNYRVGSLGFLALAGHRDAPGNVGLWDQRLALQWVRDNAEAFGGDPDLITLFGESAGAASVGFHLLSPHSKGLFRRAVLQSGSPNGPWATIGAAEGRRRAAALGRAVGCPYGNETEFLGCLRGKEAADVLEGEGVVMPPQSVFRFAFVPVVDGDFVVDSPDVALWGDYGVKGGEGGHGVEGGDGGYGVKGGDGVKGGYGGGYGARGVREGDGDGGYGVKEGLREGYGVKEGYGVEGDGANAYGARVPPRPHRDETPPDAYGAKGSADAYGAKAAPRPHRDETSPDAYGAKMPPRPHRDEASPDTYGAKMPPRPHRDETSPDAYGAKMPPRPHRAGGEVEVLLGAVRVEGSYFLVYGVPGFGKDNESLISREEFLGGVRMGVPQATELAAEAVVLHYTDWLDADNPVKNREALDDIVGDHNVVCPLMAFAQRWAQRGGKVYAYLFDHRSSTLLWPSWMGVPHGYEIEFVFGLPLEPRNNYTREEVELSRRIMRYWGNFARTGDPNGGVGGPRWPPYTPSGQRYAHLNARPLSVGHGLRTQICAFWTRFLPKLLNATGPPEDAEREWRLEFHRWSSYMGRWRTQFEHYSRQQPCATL
# How it was run: (§1)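 Chick biventer cervicis muscle homogenates were assayed for cholinesterase with acetylthiocholine as substrate by Ellman's colorimetric method as modified by Gandiha et al. Absorbance change was read at 412 nm. Hydrolysis rates (µmol min^-1 g^-1) were compared with and without drug.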
# [2] = tested on: Felis catus; assay: Reduction of mean blood pressure in cat at 0.2 to 3 mg/kg, iv; format: functional, organism-based
# How it was run: (§2)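 Adult cats of either sex were anesthetized with α-chloralose 80 mg/kg plus sodium pentobarbitone 6 mg/kg ip, and nearly all were bilaterally vagotomized. Drugs were given iv via a femoral or brachial vein in acid-0.9% saline (pH 4.5). The sciatic nerve was stimulated to evoke soleus contractions, with maximal twitches at 0.1 Hz. Responses were recorded continuously.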
# [3] = tested on: Felis catus; assay: Reduction of heart rate in cat at 0.2 to 3 mg/kg, iv; format: functional, organism-based; how it was run: as §2
# [4] = tested on: Felis catus; assay: Reduction of mean blood pressure in cat at 0.2 to 3 mg/kg, iv in presence of atropine; format: functional, organism-based
# How it was run: (§3)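 Cats were anesthetized with α-chloralose 80 mg/kg plus pentobarbitone 6 mg/kg ip and vagotomized. Drugs were given iv in acid saline pH 4.5. Heart rate and blood pressure responses were recorded before and after atropine 1 mg/kg.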
# [5] = tested on: Felis catus; assay: Reduction of heart rate in cat at 0.2 to 3 mg/kg, iv in presence of atropine; format: functional, organism-based; how it was run: as §3
# [6] = tested on: Felis catus; assay: Reduction of mean blood pressure in atropinized-cat at 0.2 to 3 mg/kg, iv in presence of phentolamine; format: functional, organism-based
# How it was run: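 In atropinized cats (atropine 1 mg/kg) under chloralose–pentobarbitone anesthesia, drugs in acid saline pH 4.5 were given iv. Mean blood pressure responses were recorded with phentolamine 2 mg/kg.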
# [7] = tested on: Felis catus; assay: Reduction of twitch tension in soleus muscle of electrically stimulated cat at 0.2 to 3 mg/kg, iv; format: functional, organism-based; how it was run: as §2
# [8] = tested on: Felis catus; assay: Reduction of fused incomplete tetanic contraction in soleus muscle of electrically stimulated cat at 0.2 to 3 mg/kg, iv in presence of antagonist propranalol; format: functional, organism-based
# How it was run: (§4)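 In chloralose–pentobarbitone anesthetized cats, the sciatic nerve was stimulated to evoke soleus contractions. Drugs were given iv in acid saline pH 4.5, and responses were recorded after propranolol 0.4 mg/kg.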
# [9] = tested on: Felis catus; assay: Reduction of fused incomplete tetanic contraction in soleus muscle of electrically stimulated cat at 0.2 to 3 mg/kg, iv; format: functional, organism-based; how it was run: as §2
# [10] = tested on: Felis catus; assay: Reduction of twitch tension in soleus muscle of electrically stimulated cat at 0.2 to 3 mg/kg, iv in presence of antagonist propranolol; format: functional, organism-based; how it was run: as §4
# [11] = organism: Gallus gallus; assay: Agonist activity at cholinergic receptor in chicken biventer cervicis nerve muscle assessed as blockade of twitch accompanied with contracture at 10 to 200 ug/ml
# [12] = organism: Gallus gallus; assay: Agonist activity at cholinergic receptor in chicken biventer cervicis nerve muscle assessed as blockade of twitch response at 10 to 200 ug/ml in presence of choline
# [13] = organism: Gallus gallus; assay: Agonist activity at cholinergic receptor in chicken biventer cervicis nerve muscle assessed as blockade of twitch response at 10 to 200 ug/ml in presence of caffeine
# [14] = organism: Cavia porcellus; assay: Agonist activity at muscarinic acetylcholine receptor in guinea pig ileum smooth muscle assessed as contraction; format: tissue-based
# How it was run: (§5)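 Guinea pig ileum segments were kept in Tyrode solution at 32 °C and bubbled with air. Isotonic contractions to cholinergic agonists were recorded, and log concentration–effect curves were built. Points are means of at least four experiments.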
# [15] = target: T2, Acetylcholinesterase (Gallus gallus) (UniProt P36196); assay: Inhibition of acetylcholine esterase in chicken biventer cervicis muscle assessed as rate of acetylcholine hydrolysis at 1.3 X 10^-3 M by Ellman's method; conditions: Muscle tissue; how it was run: as §1
# T2 sequence (whole entry): T1 sequence (P36196 whole entry)
# [16] = organism: Gallus gallus; assay: Agonist activity at cholinergic receptor in chicken biventer cervicis nerve muscle assessed as blockade of twitch response at 10 to 200 ug/ml in presence of physostigmine
# [17] = organism: Gallus gallus; assay: Agonist activity at cholinergic receptor in chicken biventer cervicis nerve muscle assessed as blockade of twitch response at 10 to 200 ug/ml in presence of tetanus
# [18] = tested on: Felis catus; assay: Induction of fasiculated twitches in skeletal muscle of electrically stimulated cat at 0.2 to 3 mg/kg, iv relative to control; format: organism-based, Muscle tissue; design: dose 0.2-3 mg/kg, route intravenous; conditions: in vivo; how it was run: as §2
# [19] = organism: Gallus gallus; assay: (§6) Agonist activity at cholinergic receptor in chicken biventer cervicis nerve muscle assessed as twitch augmentation accompanied with contracture at 1 to 10 ug/ml
# [20] = organism: Gallus gallus; assay: Agonist activity at cholinergic receptor isolated from chicken biventer cervicis nerve muscle assessed as >10 ug/ml
# [21] = organism: Gallus gallus; assay: Agonist activity at cholinergic receptor isolated from chicken biventer cervicis nerve muscle assessed as >10 ug/ml measured after compound washout
# [22] = organism: Cavia porcellus; assay: Agonist activity at muscarinic acetylcholine receptor in guinea pig ileum smooth muscle assessed as contraction measured after compound washout; format: tissue-based; how it was run: as §5
# [23] = organism: Cavia porcellus; assay: Agonist activity at muscarinic acetylcholine receptor in guinea pig ileum smooth muscle assessed as contraction in presence of atropine; format: tissue-based
# How it was run: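 Guinea pig ileum was kept in Tyrode solution at 32 °C and aerated. Isotonic contractions were recorded, and concentration–effect curves were repeated after atropine 1×10^-8 M. Points are means of at least four experiments.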
# [24] = organism: Cavia porcellus; assay: Agonist activity at muscarinic acetylcholine receptor in guinea pig ileum smooth muscle assessed as contraction in presence of hexamethonium; format: tissue-based; how it was run: as §5
# [25] = organism: Gallus gallus; assay: as §6; remark: listed apart in the source
# [26] = organism: Gallus gallus; assay: Agonist activity at cholinergic receptor in chicken biventer cervicis nerve muscle assessed as twitch blockade at 1 to 10 ug/ml
# [27] = target: T2, Acetylcholinesterase (Gallus gallus); assay: Inhibition of acetylcholine esterase in chicken biventer cervicis muscle assessed as rate of acetylcholine hydrolysis at 37 uM by Ellman's method; conditions: Muscle tissue; how it was run: as §1
smiles,measurement,setting,value
CNC(=O)Oc1ccc2c(c1)[C@]1(C)CCN(C)[C@@H]1N2C [PHYSOSTIGMINE],IC50,[1],0.02 µM
CC1NCCc2cc(O)c(O)cc21 (stereo unspecified),Activity,[2],Dose-dependent effect
same,Activity,[3],Active
same,Activity,[4],inactive
same,Activity,[5],inactive
same,Activity,[6],inactive
same,Activity,[7],Active
same,Activity,[8],inactive
same,Activity,[9],Active
same,Activity,[10],inactive
same,Activity,[11],Active
same,Activity,[12],Active
same,Activity,[13],Active
same,Activity,[14],inactive
same,Activity,[15],7.48 µmol/min/g
same,Activity,[16],Active
same,Activity,[17],Active
Br.CC1(C)NCCc2cc(O)c(O)cc21,Activity,[2],Dose-dependent effect
same,Activity,[4],inactive
same,Activity,[6],inactive
same,Activity,[18],<= 100%
same,Activity,[19],Active
same,Activity,[20],Active
same,Activity,[21],inactive
same,Activity,[14],Active
same,Activity,[22],inactive
same,Activity,[23],inactive
same,Activity,[24],Active
same,IC50,[1],37 µM
same,Activity,[25],Active
same,Activity,[26],inactive
same,Activity,[27],3.55 µmol/min/g
C[N+](C)(C)CCOC(N)=O,Activity,[20],Active
same,Activity,[14],Active
same,Activity,[22],inactive
same,Activity,[23],inactive
